The source of these data is PMC4809803 (Oncogene, 2015).

Experiment [1] has as its system FLT3 signaling in FLT3-D835Y-transformed HCD-57 cells. The experiment in a line: Cell signaling western blot. Type of experiment: cell-based, murine. To be noted: 3 hours. In a few lines:
(§1)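 EPO-independent retrovirally transformed HCD-57 cells were treated with the indicated inhibitor concentrations for 3 h. They were lysed in whole-cell buffer (25 mM β-glycerophosphate pH 7.3, EDTA/EGTA, 1% Triton X-100, 0.1 M NaCl, 1 mM vanadate, protease inhibitors) and cleared at 13 000×g. Equal total protein was run on SDS gels and immunoblotted for pFLT3 (pY591), pERK1/2 (pT202/pY204), pAKT (pS473), total FLT3/ERK/AKT and GAPDH.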
On the technique in general: Immunoblotting shows a protein as a band on a membrane.

Experiment [2] relates to HCD-57 cells expressing FLT3-ITD. Put plainly: XTT cell viability assay, transformed HCD-57. The experiment is classed as cell-based, murine. To be noted: 48 hours. A general note: Tetrazolium assays rely on reduction of a dye to a coloured formazan, in cell work by metabolically active cells.
Experiment [3] deals with HCD-57 cells expressing FLT3-D835H. Put plainly: XTT cell viability assay, transformed HCD-57. The experiment is classed as cell-based, murine. The note with it: 48 hours.
Experiment [4] concerns FLT3-ITD-transformed HCD-57 cells. The experiment in a line: Cell cycle analysis, propidium iodide. The note with it: 100 and 500 nM, 24 hours. The experiment is classed as cell-based, murine.
For experiment [5], the system named is FLT3 signaling in FLT3-ITD-transformed HCD-57 cells. The experiment in a line: Cell signaling western blot. Type of experiment: cell-based, murine. The note with it: 3 hours. In outline:
as §1

Experiment [6] has as its system FLT3-ITD-transformed HCD-57 cells. The experiment in a line: Apoptosis assay, annexin V and propidium iodide. Type of experiment: cell-based, murine. The note with it: 100 and 500 nM, 24 hours.
The test system of experiment [7] is parent HCD-57 cells. Put plainly: Apoptosis assay, annexin V and propidium iodide. The experiment is classed as cell-based, murine. To be noted: 100 and 500 nM, 24 hours, cultured with EPO.
In experiment [8] the test system is FLT3-D835Y-transformed HCD-57 cells. Put plainly: Cell cycle analysis, propidium iodide. Type of experiment: cell-based, murine. To be noted: 100 and 500 nM, 24 hours.
The test system is the same in experiment [9]. The experiment in a line: Apoptosis assay, annexin V and propidium iodide. The experiment is classed as cell-based, murine. The note with it: 100 and 500 nM, 24 hours.
The subject of experiment [10] is parent HCD-57 cells. Put plainly: XTT cell viability assay, parent HCD-57. The experiment is classed as cell-based, murine. To be noted: 48 hours, with EPO.
Experiment [11] deals with HCD-57 cells expressing FLT3-D835Y. Put plainly: XTT cell viability assay, transformed HCD-57. The experiment is classed as cell-based, murine. To be noted: 48 hours.
Experiment [12] deals with HCD-57 cells transformed with JAK2V617F. The note with it: XTT, 48 hours.

Consider `CNC(=O)c1cc(Oc2ccc(NC(=O)Nc3ccc(Cl)c(C(F)(F)F)c3)cc2)ccn1` [sorafenib], for which the “phosphorylation of FLT3, ERK and Akt” value in [1] was “much less effective”; in experiment [5], “strong inhibitory effect”. The “effect on cell growth/viability” value in experiment [2] is on record as “strongly inhibited”; in experiment [3], “far less active”; in experiment [11], “far less active”. In addition, the “cell cycle distribution (G1, S+G2)” value in experiment [4] and in experiment [8] was “exhibited such an effect only on the FLT3-ITD cells” throughout. Also, the “percentage of apoptotic and necrotic cells” value in experiment [6] was “potent to induce apoptosis and necrosis”; in experiment [9] it was “no effect”. Besides, the apoptosis result with parent HCD-57 cells [7] was “neither JI6 nor sorafenib displayed significant effects”. Also, the “effect on cell viability” value (in the experiment on parent HCD-57 cells [10]; in [12]) was “far less active” throughout.
